The list is not random: actives were taken first. Their share in the collection is about 3.9%.
XBP1 UPR activ: adaptive UPR (XBP1) activation. CHO-XBP1 luciferase reporter, IRE1-XBP1 UPR activation, luminescence; percent of tunicamycin response, DMSO as zero. activation, % at 20 µM. 0.33% of 330,000 active. AID 463104;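 active = versus positive control, 20 µM dose yields 30% or more activation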
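Material: CHO cell line with stable XBP1 luciferase reporter; buffer or medium: F12 medium containing 10% fetal bovine serum; compound: single point, 20 µM final compound, 1% DMSO; incubation: 6 h treatment, 37 °C; measured by: glow luminescence from Steady-Glo reagent; evaluation: activation, % of tunicamycin; control set: tunicamycin high, DMSO low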
CHOP UPR activ: activators of apoptotic arm of unfolded protein response (CHOP); activation, % at 10 µM; CHO-CHOP luciferase reporter, UPR activation, luminescence; percent of tunicamycin response over DMSO baseline; 0.34% of 330,000 active;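 active = at 10 µM dose, activation of 40% or more, normalized to positive control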
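Test system: CHO-CHOP cells, stable luciferase reporter of PERK-eIF2a-CHOP signalling | Quantity: 500 CHO-CHOP cells per well | Buffer or medium: F12 plus 10% serum | Compound dosing: 10 µM single point, 0.5% DMSO | Schedule: 6 h compound treatment, 37 °C | Signal: Luciferase luminescence | Control set: Tunicamycin high control, DMSO low control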
Jurkat NFkB inh: lowers PMA/ionomycin-induced NF-kB signal in Jurkat cells | 0.53% of 330,000 active | PMA/ionomycin-induced NF-kB luciferase reporter, luminescence | inhibition, % at 4 µM | AID 435003; in the data active = inhibition above about 50%
Gli-Sufu block: blocks Gli-Sufu signaling in a luciferase reporter; Sufu-KO-LIGHT fibroblasts, Gli luciferase reporter luminescence; inhibition, % at 5 µM; 0.74% of 340,000 active;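 active = inhibition above about 55%, limit read from the data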
CHOP inhibitor: CHOP inhibition in unfolded protein response; inhibition, % at 10 µM; 3.8% of 220,000 active; CHO-K1 CHOP-promoter luciferase, tunicamycin-induced, 15-18 h;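 active = compounds that reduced the stress-induced luciferase reporter signal by more than about 70% of percent inhibition, limit read from the data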
697 NFkB inh: lowers PMA/ionomycin-induced NF-kB signal in 697 B cells | 697 B-cell NF-kB luciferase reporter, 16 h | inhibition, % at 4 µM | 0.33% of 330,000 active; in the data active = inhibition above about 35%
Gli-Sufu confirm: Gli-SUFU antagonism confirmation, single concentration; shares compounds with Gli-Sufu block; Sufu-KO-LIGHT cells, Gli luciferase reporter, luminescence; inhibition, % at 5 µM; 40% of 2,500 active; AID 602428;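 active = mean inhibition at 5 µM reaching about 45%, limit read from the data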
SufuKO cytotox: counter-screen for Gli-SUFU antagonists: cytotoxicity | shares compounds with Gli-Sufu block | Sufu-KO-LIGHT cells cytotoxicity, ATP luminescence | cytotoxicity, % at 5 µM | 32% of 2,500 active;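 active = mean cytotoxicity at 5 µM above about 25%, limit read from the data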;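 also: cells exposed to compound overnight for roughly 16 to 18 hours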
Wnt3a cs: inhibits Wnt3a reporter, counter-screen for Gli-SUFU antagonists. shares compounds with Gli-Sufu block. Wnt-LIGHT cells, Wnt3a-driven luciferase reporter, luminescence. inhibition, % at 6.25 µM. 20% of 2,500 active. AID 651995;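 active = mean inhibition above about 25%, limit read from the data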
Numbers stand for hits; 0 = inactive; - = no result shown.

SMILES	XBP1 UPR activ	CHOP UPR activ	Jurkat NFkB inh	Gli-Sufu block	CHOP inhibitor	697 NFkB inh	Gli-Sufu confirm	SufuKO cytotox	Wnt3a cs
Nc1nc(N2CCN(Cc3ccccc3)CC2)n[nH]1	0	0	0	0	0	0	-	-	-
O=C(NCCCN1CCOCC1)c1ccc2c(=O)n(Cc3ccc(Cl)cc3)c(=S)[nH]c2c1	0	0	0	0	-	0	0	25.4	0
CC(C)(C)c1ccc(C(=O)NCCCN2CCN(CCCNC(=O)c3ccc(C(C)(C)C)cc3)CC2)cc1	0	0	0	71.7	0	0	0	0	0
CC(C)N(C)Cc1cn(C)nc1-c1ccc(Oc2ccccc2)cc1	0	0	0	0	-	0	-	-	-
Cc1cc(C)cc(NC(=S)N(CCN(C)C)C(C)c2cccnc2)c1 (stereo not drawn)	0	0	0	0	0	0	0	0	0
COc1cc(C2C(C#N)=C(C)NC3=C2C(=O)c2ccccc23)cc(OC)c1OC (stereo not drawn)	0	0	0	0	-	0	58	55	0
Cc1c(CCOC(=O)CC23CC4CC(CC(C)(C4)C2)C3)sc[n+]1CC(=O)c1ccccc1	0	0	0	0	0	0	-	-	-
Cc1ccc(CNc2nc(-c3cccs3)nc3ccccc23)cc1	0	0	0	0	0	0	0	0	0
COc1ccc(OCCC(=O)NCCN2CCOCC2)cc1	0	0	0	0	0	0	0	0	0
CC(=O)NC1CCCc2c1cnn2-c1ccc(C(C)(C)C)cc1 (stereo not drawn)	0	0	0	0	-	0	-	-	-
COc1ccc2cc(C(=O)N3CCN(c4ccccc4OC)CC3)[nH]c2c1	0	0	0	57	-	0	0	0	0
S=C1NC[C@H](CC2CCCCC2)N1CC1CCCCC1	0	0	0	65.1	0	0	0	0	0
O=C1C(=O)N(CCCn2ccnc2)C(c2cccc(Br)c2)/C1=C(\O)c1ccc2c(c1)OCCO2 (stereo not drawn)	0	0	0	0	-	0	0	0	0
N#Cc1ccc(OCC(=O)NNC(=S)NC2CCCCC2)cc1	0	0	0	58	-	0	0	0	0
COc1cc(C(=O)N/N=C(\c2ccccc2)c2ccccn2)cc(OC)c1OC	0	0	0	92	0	0	84	38	57
COc1cccc(CNC(=O)CCN2C(=O)[C@@H]3Cc4ccccc4CN3C2=O)c1	0	0	0	0	-	0	-	-	-
O=C(NN(C(=O)c1ccccc1)c1cccs1)c1ccccc1	-	-	-	0	-	-	-	-	-
CCC(=O)N1CCc2cc(S(=O)(=O)CCC(=O)Nc3ccc(C(C)=O)cc3)ccc21	0	0	0	58.7	-	0	0	0	0
CC(=NCC1CCCO1)C1=C(O)CC(C)(C)CC1=O (stereo not drawn)	0	0	0	0	0	0	-	-	-
COC(=O)c1ccc(CN2CCCC(C(=O)Nc3cccc(-n4cccn4)c3)C2)cc1 (stereo not drawn)	0	0	0	0	-	0	0	0	0
COc1ccccc1N(C)S(=O)(=O)c1ccc(C(=O)N2CCCC(C(F)(F)F)C2)cc1 (stereo not drawn)	0	0	0	0	-	0	-	-	-
Cc1ccc2c(c1)C(=O)CC(O)(C(F)F)O2 (stereo not drawn)	0	0	0	55	0	0	0	0	0
Cc1cc(C(=O)NC2CCCN(Cc3ccc(Cl)cc3)C2)n(C)n1 (stereo not drawn)	0	0	0	57	-	0	0	0	0
NC(=O)c1c(-c2ccc(Cl)cc2Cl)csc1NC(=O)Cc1ccccc1	-	-	-	56	73	-	62	0	0
COCCN(Cc1cc2cc3c(cc2nc1Cl)OCO3)C(=O)Nc1ccc(OC)cc1	0	0	0	0	0	0	0	0	0
SMILES	XBP1 UPR activ	CHOP UPR activ	Jurkat NFkB inh	Gli-Sufu block	CHOP inhibitor	697 NFkB inh	Gli-Sufu confirm	SufuKO cytotox	Wnt3a cs
CC1(c2ccc3ccccc3c2)NC(=O)N(CC(=O)N2CCN(c3ccccc3O)CC2)C1=O (stereo not drawn)	0	0	0	0	-	0	-	-	-
O=C(/C(=C/O)N=Nc1ccccc1)c1ccncc1	0	0	0	0	0	0	-	-	-
c1ccc(CN2C3=NCCCN3c3ccccc32)cc1	0	0	0	0	0	0	-	-	-
N#C/C(=C/c1ccc(-c2ccc([N+](=O)[O-])cc2)o1)C(=O)Nc1nc(-c2cccs2)cs1	-	-	-	72	-	-	84	0	33
CCN(Cc1ccc(NC(C)=O)cc1)CC1CCCN(CCc2cccc(OC)c2)C1 (stereo not drawn)	0	0	0	61	-	0	0	0	50
CC(C)c1ccc(/C=C(\NC(=O)c2ccccc2)C(=O)NCCN2CCOCC2)cc1	0	0	0	-	-	0	-	-	-
CCOC(=O)C1=C(C)NC(C)=C(C(=O)OCC)C1c1ccc(C)o1	0	0	0	59	0	0	0	27	0
Cc1ccc(NC(=O)C[n+]2cc(-c3ccccc3)n3c2CCC3)cc1	0	0	0	0	0	0	-	-	-
O=C(Nc1cccc(S(=O)(=O)N2CCCCCC2)c1)C1CCN(C(=O)c2ccc(Cl)cc2)CC1	0	0	0	0	-	0	-	-	-
CCCC(=O)Nc1cccc(-c2nc3ccccc3o2)c1	0	0	0	0	0	0	-	-	-
c1ccc(NC2=NCCN2CCC2CCCC2)cc1	0	0	0	0	-	0	-	-	-
CC(NCc1ccc(OCC(N)=O)cc1)C12CC3CC(CC(C3)C1)C2 (stereo not drawn)	0	0	0	0	-	0	0	0	0
O=C(c1cc2ccccc2[nH]1)N1CCOCC1	0	0	0	0	0	0	-	-	-
Cc1cc(NC(=O)CSc2nc(Cc3ccc(O)cc3)c(C)[nH]2)no1	0	0	0	0	-	0	0	0	0
Cc1cc(C)c(C(=O)CC(=O)c2cccnc2)c(C)c1	-	-	-	0	-	-	-	-	-
COc1ccc(Nc2nc(C)cc(-c3cc(-c4ccccc4)on3)n2)cc1	0	0	0	0	-	0	-	-	-
Cc1ccc(/C=N/NC(=O)Cn2nccc2C)o1	0	0	0	60.4	0	0	0	0	0
Cc1cccc(C)c1NC(=O)C1CCCN1S(=O)(=O)c1ccc(-c2ccc(=O)[nH]n2)s1 (stereo not drawn)	0	0	0	0	-	0	0	0	35
COC(=O)C12OCC34C(CC5C(C)=C(O)C(=O)CC5(C)C3C(O)C1O)OC(=O)C(OC(=O)C=C(C)C)C24 (stereo not drawn)	-	-	-	91	-	-	95	76	105
O=C(NC1CCCCCC1)c1ccco1	0	0	0	0	-	0	-	-	-
COc1cccc(NC(=O)CNC(=O)Cn2cnc3sc(C)c(C)c3c2=O)c1	0	0	0	0	-	0	-	-	-
Cc1cccc(N2CN(Cc3cccnc3)CNC2=S)c1C	0	0	0	55	0	0	0	0	0
CC1(C)C2CCC1(C)C(OCC[N+](C)(C)CC(=O)OC1CCCCC1)C2 (stereo not drawn)	0	0	0	78.8	0	0	74.8	32.2	0
Cc1ccc(C(=O)NCC(=O)N2CCCN(C)CC2)cc1C	0	0	0	0	-	0	-	-	-
